Source: ChEMBL document CHEMBL2086252, “Syntheses and evaluation of anticonvulsant activity of novel branched alkyl carbamates” (J Med Chem, 2012)
Activity calls are given as the source filed them.

What was measured:
Mus musculus [1] = assay: Anticonvulsant activity in albino CF1 mouse assessed as protection against maximal electroshock-induced seizures at 100 mg/kg, ip after 4 hrs; assay type: functional, organism-based; design: dose 100 mg/kg
Outline: (§1)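 Mice dosed ip at 30, 100 or 300 mg/kg, then tested 0.5 h and 4 h after administration in the MES or scMet test. Protection was recorded as animals protected over animals tested. Neurotoxicity was recorded as motor impairment or sedation, as animals affected over animals tested.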

Rattus norvegicus [2] = assay: Neurotoxicity in pilocarpine-induced status epilepticus Sprague-Dawley albino rat model assessed as minimal motor impairment at 300 mg/kg, ip after 0.25 hr by rotarod test; assay type: toxicity, organism-based; design: dose 300 mg/kg, route intraperitoneal; conditions: in vivo
Outline: (§2)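 Rat pilocarpine status epilepticus model: test carbamate given at 0 or 30 min after the first observed Racine stage 3 motor seizure, which marks SE onset. Neurotoxicity was scored within the same model.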

Mus musculus [3] = assay: Neurotoxicity in albino CF1 mouse assessed as minimal motor impairment at 30 mg/kg, ip after 4 hrs by rotarod test; assay type: toxicity, organism-based; design: dose 30 mg/kg, route intraperitoneal; conditions: in vivo; outline: as §1
Mus musculus [4] = assay: Neurotoxicity in albino CF1 mouse assessed as minimal motor impairment at 100 mg/kg, ip after 0.5 hrs by rotarod test; assay type: toxicity, organism-based; design: dose 100 mg/kg, route intraperitoneal; conditions: in vivo; outline: as §1
Mus musculus [5] = assay: Protective index, ratio of TD50 for ip dosed albino CF1 mouse by rotarod test to ED50 for ip dosed albino CF1 mouse by 6 Hz psychomotor seizure test; assay type: functional
Outline: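 Protective index calculated as TD50/ED50, with TD50 and ED50 taken from the same species and dosing route.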

Rattus norvegicus [6] = assay: Anticonvulsant activity in ip dosed Sprague-Dawley albino rat assessed as protection against pilocarpine-induced status epilepticus after 0.5 hrs; assay type: functional
Outline: (§3)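 Pilocarpine status epilepticus model in rats. Number and severity of convulsive seizures were observed behaviourally.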

Mus musculus [7] = assay: Neurotoxicity in albino CF1 mouse assessed as minimal motor impairment at 100 mg/kg, ip after 4 hrs by rotarod test; assay type: toxicity, organism-based; design: dose 100 mg/kg, route intraperitoneal; conditions: in vivo; outline: as §1
Mus musculus [8] = assay: Anticonvulsant activity in albino CF1 mouse assessed as protection against maximal electroshock-induced seizures at 100 mg/kg, ip after 0.5 hrs; assay type: functional, organism-based; design: dose 100 mg/kg; outline: as §1
Mus musculus [9] = assay: Anticonvulsant activity in albino CF1 mouse assessed as protection against maximal electroshock-induced seizures at 300 mg/kg, ip after 4 hrs; assay type: functional, organism-based; design: dose 300 mg/kg; outline: as §1
Rattus norvegicus [10] = assay: Neurotoxicity in pilocarpine-induced status epilepticus Sprague-Dawley albino rat model assessed as minimal motor impairment at 30 mg/kg, ip after 0.5 hrs by rotarod test; assay type: toxicity, organism-based; design: dose 30 mg/kg, route intraperitoneal; conditions: in vivo; outline: as §2
Rattus norvegicus [11] = assay: Neurotoxicity in pilocarpine-induced status epilepticus Sprague-Dawley albino rat model assessed as minimal motor impairment at 100 mg/kg, ip after 2 hrs by rotarod test; assay type: toxicity, organism-based; design: dose 100 mg/kg, route intraperitoneal; conditions: in vivo
Mus musculus [12] = assay: Anticonvulsant activity in albino CF1 mouse assessed as protection against maximal electroshock-induced seizures at 30 mg/kg, ip after 0.5 hrs; assay type: functional, organism-based; design: dose 30 mg/kg; outline: as §1
Mus musculus [13] = assay: Anticonvulsant activity in ip dosed albino CF-1 mouse assessed as protection against 6 Hz psychomotor seizure; assay type: functional; conditions: albino CF-1, ip
Outline: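 Quantitative testing: rats dosed orally or ip in MES and scMet tests, and mice dosed ip, including the 6 Hz (32 mA) psychomotor seizure test. ED50 and TD50 were reported in mg/kg with ranges in parentheses. Protective index was calculated as TD50/ED50.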

Mus musculus [14] = assay: Anticonvulsant activity in albino CF1 mouse assessed as protection against maximal electroshock-induced seizures at 30 mg/kg, ip after 4 hrs; assay type: functional, organism-based; design: dose 30 mg/kg; outline: as §1
Rattus norvegicus [15] = assay: Anticonvulsant activity in Sprague-Dawley albino rat assessed as protection against maximal electroshock-induced seizures at 30 mg/kg, po after 1 hr; assay type: functional, organism-based; design: dose 30 mg/kg
Outline: (§4)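 Rats dosed orally. Anti-MES protection was scored as animals protected over animals tested at each time after dosing. Neurotoxicity was scored as motor impairment or sedation, as animals affected over animals tested.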

Rattus norvegicus [16] = assay: Neurotoxicity in pilocarpine-induced status epilepticus Sprague-Dawley albino rat model assessed as minimal motor impairment at 160 mg/kg, ip after 0.5 hrs by rotarod test; assay type: toxicity, organism-based; design: dose 160 mg/kg, route intraperitoneal; conditions: in vivo
Rattus norvegicus [17] = assay: Neurotoxicity in pilocarpine-induced status epilepticus Sprague-Dawley albino rat model assessed as minimal motor impairment at 100 mg/kg, ip after 0.5 hrs by rotarod test; assay type: toxicity, organism-based; design: dose 100 mg/kg, route intraperitoneal; conditions: in vivo
Rattus norvegicus [18] = assay: Anticonvulsant activity in Sprague-Dawley albino rat assessed as protection against pilocarpine-induced status epilepticus at 65 mg/kg, ip; assay type: functional, organism-based; design: dose 65 mg/kg; outline: as §3
Mus musculus [19] = assay: Anticonvulsant activity in albino CF1 mouse assessed as protection against subcutaneous metrazol-induced seizures at 100 mg/kg, ip after 4 hrs; assay type: functional, organism-based; design: dose 100 mg/kg; outline: as §1
Mus musculus [20] = assay: Neurotoxicity in albino CF1 mouse assessed as minimal motor impairment at 30 mg/kg, ip after 0.5 hrs by rotarod test; assay type: toxicity, organism-based; design: dose 30 mg/kg, route intraperitoneal; conditions: in vivo; outline: as §1
Mus musculus [21] = assay: Anticonvulsant activity in albino CF1 mouse assessed as protection against subcutaneous metrazol-induced seizures at 100 mg/kg, ip after 0.5 hrs; assay type: functional, organism-based; design: dose 100 mg/kg; outline: as §1
Rattus norvegicus [22] = assay: Neurotoxicity in Sprague-Dawley albino rat assessed as minimal motor impairment at 30 mg/kg, po by rotarod test; assay type: toxicity, organism-based; design: dose 30 mg/kg, route oral; conditions: in vivo; outline: as §4
Rattus norvegicus [23] = assay: Neurotoxicity in pilocarpine-induced status epilepticus Sprague-Dawley albino rat model assessed as minimal motor impairment at 100 mg/kg, ip after 0.25 hr by rotarod test; assay type: toxicity, organism-based; design: dose 100 mg/kg, route intraperitoneal; conditions: in vivo
Mus musculus [24] = assay: Anticonvulsant activity in albino CF1 mouse assessed as protection against subcutaneous metrazol-induced seizures at 30 mg/kg, ip after 0.5 hrs; assay type: functional, organism-based; design: dose 30 mg/kg; outline: as §1
Rattus norvegicus [25] = assay: Neurotoxicity in pilocarpine-induced status epilepticus Sprague-Dawley albino rat model assessed as minimal motor impairment at 300 mg/kg, ip after 0.5 hrs by rotarod test; assay type: toxicity, organism-based; design: dose 300 mg/kg, route intraperitoneal; conditions: in vivo; outline: as §2
Rattus norvegicus [26] = assay: Anticonvulsant activity in Sprague-Dawley albino rat assessed as protection against maximal electroshock-induced seizures at 30 mg/kg, po after 4 hrs; assay type: functional, organism-based; design: dose 30 mg/kg; outline: as §4
Rattus norvegicus [27] = assay: Neurotoxicity in pilocarpine-induced status epilepticus Sprague-Dawley albino rat model assessed as minimal motor impairment at 50 mg/kg, ip after 0.5 hrs by rotarod test; assay type: toxicity, organism-based; design: dose 50 mg/kg, route intraperitoneal; conditions: in vivo; outline: as §2
Mus musculus [28] = assay: Anticonvulsant activity in albino CF1 mouse assessed as protection against subcutaneous metrazol-induced seizures at 300 mg/kg, ip after 4 hrs; assay type: functional, organism-based; design: dose 300 mg/kg; outline: as §1
Rattus norvegicus [29] = assay: Neurotoxicity in pilocarpine-induced status epilepticus Sprague-Dawley albino rat model assessed as minimal motor impairment at 30 mg/kg, ip after 1 hr by rotarod test; assay type: toxicity, organism-based; design: dose 30 mg/kg, route intraperitoneal; conditions: in vivo; outline: as §2
Rattus norvegicus [30] = assay: Neurotoxicity in pilocarpine-induced status epilepticus Sprague-Dawley albino rat model assessed as minimal motor impairment at 30 mg/kg, ip after 0.25 hr by rotarod test; assay type: toxicity, organism-based; design: dose 30 mg/kg, route intraperitoneal; conditions: in vivo; outline: as §2
Rattus norvegicus [31] = assay: Neurotoxicity in pilocarpine-induced status epilepticus Sprague-Dawley albino rat model assessed as minimal motor impairment at 100 mg/kg, ip after 1 hr by rotarod test; assay type: toxicity, organism-based; design: dose 100 mg/kg, route intraperitoneal; conditions: in vivo
Mus musculus [32] = assay: Neurotoxicity in albino CF1 mouse assessed as minimal motor impairment at 300 mg/kg, ip after 4 hrs by rotarod test; assay type: toxicity, organism-based; design: dose 300 mg/kg, route intraperitoneal; conditions: in vivo; outline: as §1
Rattus norvegicus [33] = assay: Anticonvulsant activity in Sprague-Dawley albino rat assessed as protection against maximal electroshock-induced seizures at 30 mg/kg, po after 15 mins; assay type: functional, organism-based; design: dose 30 mg/kg; outline: as §4
Mus musculus [34] = assay: Anticonvulsant activity in albino CF1 mouse assessed as protection against subcutaneous metrazol-induced seizures at 30 mg/kg, ip after 4 hrs; assay type: functional, organism-based; design: dose 30 mg/kg; outline: as §1
Rattus norvegicus [35] = assay: Neurotoxicity in pilocarpine-induced status epilepticus Sprague-Dawley albino rat model assessed as minimal motor impairment at 30 mg/kg, ip after 4 hrs by rotarod test; assay type: toxicity, organism-based; design: dose 30 mg/kg, route intraperitoneal; conditions: in vivo; outline: as §2
Rattus norvegicus [36] = assay: Neurotoxicity in pilocarpine-induced status epilepticus Sprague-Dawley albino rat model assessed as minimal motor impairment at 30 mg/kg, ip after 2 hrs by rotarod test; assay type: toxicity, organism-based; design: dose 30 mg/kg, route intraperitoneal; conditions: in vivo; outline: as §2
Rattus norvegicus [37] = assay: Neurotoxicity in pilocarpine-induced status epilepticus Sprague-Dawley albino rat model assessed as minimal motor impairment at 100 mg/kg, ip after 4 hrs by rotarod test; assay type: toxicity, organism-based; design: dose 100 mg/kg, route intraperitoneal; conditions: in vivo
Rattus norvegicus [38] = assay: Anticonvulsant activity in Sprague-Dawley albino rat assessed as protection against maximal electroshock-induced seizures at 30 mg/kg, po after 2 hrs; assay type: functional, organism-based; design: dose 30 mg/kg; outline: as §4
Rattus norvegicus [39] = assay: Anticonvulsant activity in Sprague-Dawley albino rat assessed as protection against maximal electroshock-induced seizures at 30 mg/kg, po after 30 mins; assay type: functional, organism-based; design: dose 30 mg/kg; outline: as §4

CC(C)C(COC(N)=O)C(C)C
active: Activity (Rattus norvegicus [18])
Toxic: Activity (Rattus norvegicus [2]) | Activity (Rattus norvegicus [16]) | Activity (Rattus norvegicus [17]) | Activity (Rattus norvegicus [23]) | Activity (Rattus norvegicus [25])
inactive: Activity (Mus musculus [1]) | Activity (Mus musculus [8]) | Activity (Mus musculus [9]) | Activity (Mus musculus [12]) | Activity (Mus musculus [14]) | Activity (Rattus norvegicus [15]) | Activity (Mus musculus [19]) | Activity (Mus musculus [21]) | Activity (Mus musculus [24]) | Activity (Rattus norvegicus [26]) | Activity (Mus musculus [28]) | Activity (Rattus norvegicus [33]) | Activity (Mus musculus [34]) | Activity (Rattus norvegicus [38]) | Activity (Rattus norvegicus [39])
184 mg/kg: ED97 (Rattus norvegicus [6])
3.4: Ratio TD50/ED50 (Mus musculus [5])
94 mg/kg: ED50 (Rattus norvegicus [6])
Non-toxic: Activity (Mus musculus [3]) | Activity (Mus musculus [4]) | Activity (Mus musculus [7]) | Activity (Rattus norvegicus [10]) | Activity (Rattus norvegicus [11]) | Activity (Mus musculus [20]) | Activity (Rattus norvegicus [22]) | Activity (Rattus norvegicus [27]) | Activity (Rattus norvegicus [29]) | Activity (Rattus norvegicus [30]) | Activity (Rattus norvegicus [31]) | Activity (Mus musculus [32]) | Activity (Rattus norvegicus [35]) | Activity (Rattus norvegicus [36]) | Activity (Rattus norvegicus [37])
41 mg/kg: ED50 (Mus musculus [13])
